Assay outcomes deposited in PubChem BioAssay by several laboratories.
Rows were chosen to be rich in hits. Some 2.9% of all compounds tested hit in one or more screens of this group.
SENP7 block – blocks the human protease SENP7; Q9BQF6; recombinant SENP7, Z-RLRGG-aminoluciferin luminescence, 40 min; inhibition, % at 5 µM; 1.5% of 330,000 active; AID 434973;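 active = inhibition above about 50% at the single test dose, limit read from the data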;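 also: plate controls were DMSO with enzyme for no effect and no enzyme buffer wells for full effect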
Target sequence (Q9BQF6 706-1050 limits assumed): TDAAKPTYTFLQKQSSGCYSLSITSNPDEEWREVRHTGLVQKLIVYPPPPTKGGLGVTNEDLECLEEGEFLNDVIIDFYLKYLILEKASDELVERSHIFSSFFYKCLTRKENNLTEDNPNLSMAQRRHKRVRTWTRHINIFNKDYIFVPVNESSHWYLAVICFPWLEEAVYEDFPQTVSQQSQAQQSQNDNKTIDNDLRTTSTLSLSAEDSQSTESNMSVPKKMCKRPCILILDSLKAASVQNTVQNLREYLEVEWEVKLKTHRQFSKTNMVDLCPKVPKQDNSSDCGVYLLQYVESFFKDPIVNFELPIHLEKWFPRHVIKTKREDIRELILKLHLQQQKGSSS
HSP90 inh – blocks HSP90-mediated luciferase refolding in reticulocyte lysate | Rabbit reticulocyte lysate, luciferase refolding luminescence, 3 h | inhibition, % at 5.6 µM | 0.91% of 290,000 active;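 active = inhibition above the screen-wide mean plus 3 SD, computed separately per campaign, cut at about 16% in these data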;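 also: 0% = DMSO wells and 100% = 60 µM geldanamycin wells; inhibitors lower the luminescence because luciferase stays unfolded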
SENP1 FRET inh – SENP1 (human) catalytic domain inhibition; Q9P0U3; recombinant SENP1 catalytic domain, CyPet-SUMO1-YPet FRET cleavage; inhibition, % at 10 µM; 0.21% of 360,000 active; AID 624204;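 active = inhibition at least 30% at 10 µM, raw YFP signal under a set limit, fluorescence ratio 0.5 to 1.5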;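 also: 0% = enzyme with DMSO and 100% = no enzyme wells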
Target sequence (Q9P0U3 419-644 limits assumed): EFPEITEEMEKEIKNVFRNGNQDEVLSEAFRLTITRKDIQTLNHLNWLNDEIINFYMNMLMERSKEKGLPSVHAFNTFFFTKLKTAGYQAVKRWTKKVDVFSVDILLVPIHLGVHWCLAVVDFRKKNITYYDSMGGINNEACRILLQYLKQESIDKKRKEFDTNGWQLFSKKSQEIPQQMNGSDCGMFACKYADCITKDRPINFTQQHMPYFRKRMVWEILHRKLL
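Assay system – human recombinant His6-tagged SENP1 catalytic domain enzyme · Input – SENP1 enzyme, 20 pM final · Buffer or medium – Tris pH 8 buffer plus EDTA, NaCl, BME, BSA, NP40, catalase · Schedule – 50 min reaction at room temperature · Technique – FRET read of cyan and yellow fluorescence · Control set – no-enzyme wells low, DMSO-plus-enzyme wells high control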
SENP6 block – SENP6 protease inhibition; Recombinant SENP6 catalytic domain, aminoluciferin luminescence; inhibition, % at 10 µM; 1.8% of 330,000 active;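 active = inhibition above about 50% at the single tested dose, limit read from the data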;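 also: plate controls were DMSO wells with enzyme for no effect and DMSO wells lacking enzyme for full effect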
SENP8 block-1 – blocks human SENP8 cleavage of Nedd8 substrate | 0.64% of 360,000 active | inhibition, % at 20 µM | recombinant SENP8, Nedd8 substrate fluorescence; in the data active = inhibition mostly above about 40%, no sharp cut-off; inactive = mostly below about 27%
SENP8 block-2 – inhibitors of human SENP8 protease; Q96LD8; purified SENP8, Z-RLRGG-aminoluciferin cleavage, luminescence; inhibition, % at 10 µM; 1.2% of 330,000 active; AID 2540; in the data active = inhibition above about 50%
SENP8 confirm – human SENP8 inhibition, confirmed; AID 488912; 40% of 6,200 active; shares compounds with SENP7 block; inhibition, % at 12.5 µM; Recombinant SENP8, Z-RLRGG-aminoluciferin luminescence, 60 min;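 active = mean inhibition across replicates above about 50%, limit read from the data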
SENP6 conf – human SENP6 inhibition, confirmed. 58% of 6,200 active. shares compounds with SENP7 block. AID 488915. inhibition, % at 12.5 µM. recombinant SENP6, Z-RLRGG-aminoluciferin luminescence
SENP7 confirm – human SENP7 inhibition, confirmed | shares compounds with SENP7 block | recombinant SENP7, Z-RLRGG-aminoluciferin luminescence, 40 min | inhibition, % at 12.5 µM | 69% of 6,200 active | AID 488917
Casp3 SENP sel – caspase-3 inhibition (SENP selectivity assay); shares compounds with SENP7 block; purified caspase-3, Z-DEVD-aminoluciferin luminescence, 60 min; inhibition, % at 12.5 µM; 60% of 6,200 active; AID 488918;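 active = mean inhibition above about 50%, limit read from the data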;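 also: plate controls were enzyme with DMSO for no effect and wells without caspase-3 for full effect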
SENP luc ctr – luminescence interference (SENP counter-screen); 39% of 6,200 active; Pre-incubated SENP8/Z-RLRGG-aminoluciferin, luciferase luminescence interference; inhibition, % at 12.5 µM; shares compounds with SENP7 block;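 active = mean inhibition above about 50% when retested at one dose, limit read from the data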;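 also: plate controls were DMSO wells with completed reaction for no effect and substrate without enzyme for full effect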
The depositor's hits bear a star.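 The calls were made as follows, unless noted: active = mean inhibition above about 50% in the one-dose retest (limit read from the data); inactive = the rest.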

Clc1ccc(-c2cc(-c3ccccc3)on2)cc1 was read as SENP7 block 58*, SENP1 FRET inh 1, SENP6 block 11, SENP8 block-1 10, SENP8 block-2 -4, SENP8 confirm 13, SENP6 conf 9, SENP7 confirm -2, Casp3 SENP sel 9 and SENP luc ctr 1.
Screening Cc1cc2nc(-c3ccc(SCC(=O)Nc4ccc(S(=O)(=O)NC5CC5)cc4)nc3)[nH]c2cc1C returned SENP7 block 63*, HSP90 inh -2, SENP1 FRET inh -8, SENP6 block 29, SENP8 block-1 -418, SENP8 block-2 1, SENP8 confirm 13, SENP6 conf 18, SENP7 confirm 78*, Casp3 SENP sel 39 and SENP luc ctr 20.
Cc1ccc(-c2csc(NC(=O)c3ccc(F)cc3)c2C(=O)O)cc1 was read as SENP7 block 58*, HSP90 inh 3, SENP1 FRET inh 3, SENP6 block 94*, SENP8 block-1 -24, SENP8 block-2 90*, SENP8 confirm -2, SENP6 conf 91*, SENP7 confirm 90*, Casp3 SENP sel 89* and SENP luc ctr 68*.
O=c1oc2cc(O)c(Cl)cc2c2ccccc12 was read as SENP7 block 11, HSP90 inh -1, SENP1 FRET inh 35, SENP6 block 61*, SENP8 block-1 -89, SENP8 block-2 34, SENP8 confirm 50*, SENP6 conf 45, SENP7 confirm 73*, Casp3 SENP sel 68* and SENP luc ctr 38.
Screening Cc1ccnc(NC(=O)Nc2cccc(F)c2)c1 returned SENP7 block 94*, HSP90 inh 13, SENP1 FRET inh 5, SENP6 block 93*, SENP8 block-1 15, SENP8 block-2 73*, SENP8 confirm 56*, SENP6 conf 72*, SENP7 confirm 89*, Casp3 SENP sel 72* and SENP luc ctr 17.
Cc1ccn(CC(=O)N2CCCC(N3CCN(c4cccc(C(F)(F)F)c4)CC3)C2)n1 (centres undefined) was read as SENP1 FRET inh 1 and SENP8 block-1 0.
For O=C(CSc1nc2ccc(NC(=O)CSc3nnnn3-c3ccccc3)cc2s1)Nc1ccccc1 the results were SENP7 block -1, HSP90 inh 3, SENP1 FRET inh -4, SENP6 block -10, SENP8 block-1 -7 and SENP8 block-2 -5.
For O=C(NCCN1CCOCC1)c1ccc2c(c1)N(Cc1ccccc1F)C(=O)c1ccccc1S2(=O)=O the results were SENP7 block 11, HSP90 inh 8, SENP1 FRET inh -1, SENP6 block -12, SENP8 block-1 4 and SENP8 block-2 -9.
`Cc1ccccc1NS(=O)(=O)c1ccc(C(=O)N2CCN(S(=O)(=O)c3ccccc3)CC2)cc1` gave SENP7 block -2, SENP1 FRET inh 4, SENP6 block 2, SENP8 block-1 11 and SENP8 block-2 11.
For COc1ccc(C(=O)COC(=O)c2cccs2)cc1 the results were SENP7 block 100*, SENP1 FRET inh 2, SENP6 block 94*, SENP8 block-1 10, SENP8 block-2 92*, SENP8 confirm 94*, SENP6 conf 95*, SENP7 confirm 102*, Casp3 SENP sel 96* and SENP luc ctr 93*.
Screening O=[N+]([O-])c1ccc(-c2nc3ccc([N+](=O)[O-])cc3[nH]2)cc1 returned SENP7 block 76*, HSP90 inh -1, SENP1 FRET inh 4, SENP6 block 85*, SENP8 block-1 28, SENP8 block-2 68*, SENP8 confirm 3, SENP6 conf 30, SENP7 confirm 58*, Casp3 SENP sel 34 and SENP luc ctr 50*.
Screening O=C(NC(=S)Nc1ccccc1C(=O)O)c1cncc(Br)c1 returned SENP7 block -1, HSP90 inh 3, SENP1 FRET inh -3, SENP6 block 3, SENP8 block-1 -72 and SENP8 block-2 11.
For Cc1ccc([C@H]2C[C@H](O)[C@@H](n3cc(-c4ccc(F)cc4)nn3)CN2C(=O)C2CCCCC2)cc1 the results were SENP1 FRET inh 1 and SENP8 block-1 14.
Screening O=C(O)C(=Cc1cccc([N+](=O)[O-])c1)c1ccc(Cl)cc1 returned SENP1 FRET inh 1 and SENP8 block-1 4.
`Cc1ccc(CN=c2c([N+](=O)[O-])nn(-c3ccc4c(c3)OCCO4)n2O)cc1` gave SENP7 block 35, HSP90 inh -2, SENP1 FRET inh 2, SENP6 block 59*, SENP8 block-1 21, SENP8 block-2 16, SENP8 confirm 20, SENP6 conf 30, SENP7 confirm 58*, Casp3 SENP sel 14 and SENP luc ctr 6.
O=C(Cc1cccs1)Nc1cccc([N+](=O)[O-])c1 was read as SENP7 block 2, HSP90 inh -3, SENP1 FRET inh -5, SENP6 block 5, SENP8 block-1 21 and SENP8 block-2 3.
Screening CCCC1=NN(c2ccc([N+](=O)[O-])cc2)C(=O)/C1=C\N(C)C returned SENP7 block 96*, HSP90 inh 1, SENP1 FRET inh 3, SENP6 block 95*, SENP8 block-1 52*, SENP8 block-2 95*, SENP8 confirm 97*, SENP6 conf 97*, SENP7 confirm 102*, Casp3 SENP sel 97* and SENP luc ctr 97*.
For O=C(O)c1cc2nc3c(c(C(F)(F)F)n2n1)CCc1ccccc1-3 the results were SENP7 block 6, HSP90 inh -1, SENP1 FRET inh -2, SENP6 block 72*, SENP8 block-1 -50, SENP8 block-2 3, SENP8 confirm -21, SENP6 conf -14, SENP7 confirm -8, Casp3 SENP sel -7 and SENP luc ctr -5.
